According to PubChem BioAssay:
Active and inactive are the calls of the source.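 How the source made its calls, unless noted: active means potentiation averaged over duplicate wells exceeding buffer-only control mean by more than 3 SD; inactive means the rest.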

These compounds were tested against Potassium voltage-gated channel subfamily KQT member 1 (Homo sapiens) (UniProt P51787) (assay: KCNQ1 potassium channel potentiators, confirmation, FluxOR thallium flux, CHO cells, duplicates (AID 493007;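 on outcome: cells depolarized by a potassium plus thallium sulfate stimulus after compound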)). Conditions: KCNQ1 cell line, FluxOR thallium flux fluorescence, at 10 µM; stronger effect = higher value, % of reference activator effect, buffer zero.
Chain of Potassium voltage-gated channel subfamily KQT member 1 (Homo sapiens) (P51787 whole entry, looked up): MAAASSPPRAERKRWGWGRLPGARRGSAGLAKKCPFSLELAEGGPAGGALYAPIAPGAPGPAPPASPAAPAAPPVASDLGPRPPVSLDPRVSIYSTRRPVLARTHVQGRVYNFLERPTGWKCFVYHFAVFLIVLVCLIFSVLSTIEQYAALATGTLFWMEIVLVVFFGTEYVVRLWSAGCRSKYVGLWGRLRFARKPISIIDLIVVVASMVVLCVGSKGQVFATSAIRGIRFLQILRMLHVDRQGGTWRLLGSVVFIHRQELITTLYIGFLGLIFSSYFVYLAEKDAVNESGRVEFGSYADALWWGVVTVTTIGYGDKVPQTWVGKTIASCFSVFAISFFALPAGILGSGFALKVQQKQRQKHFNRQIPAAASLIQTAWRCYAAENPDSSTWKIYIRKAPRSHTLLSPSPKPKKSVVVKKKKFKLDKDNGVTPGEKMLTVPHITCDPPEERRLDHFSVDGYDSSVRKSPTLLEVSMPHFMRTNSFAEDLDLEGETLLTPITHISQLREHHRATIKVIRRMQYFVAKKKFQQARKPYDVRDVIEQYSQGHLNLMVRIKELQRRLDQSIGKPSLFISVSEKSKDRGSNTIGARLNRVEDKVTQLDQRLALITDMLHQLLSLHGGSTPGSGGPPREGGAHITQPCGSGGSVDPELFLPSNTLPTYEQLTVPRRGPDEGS
Procedure, shortened: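 Test system – KCNQ1-expressing CHO cell line · Incubation – FluxOR dye loading 90 min, compound exposure 20 min, room temperature · Detection – FluxOR Tl+ flux fluorescence, 10 s baseline plus 110 s recording · Controls – buffer-only wells as 0% and R-L3 activator as 100%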
In the case of `CC(=O)OC(C)(C)/C=C/C(=O)C(C)(O)C1[C@H](O)C[C@@]2(C)C3CC=C4C(CC[C@@H](O)C4(C)C)[C@]3(CO)C(=O)C[C@]12C` (stereo partly drawn), the outcome was “inactive”. `Cc1ccccc1-n1c(O)c(/C=N/N2CCOCC2)c(=O)[nH]c1=S` was tested, and the outcome was “inactive”. For `Cc1ccc(/C=C2/C(=O)NC(=O)N(CCc3ccc(F)cc3)C2=O)o1`, the outcome was “inactive”. In the case of `Cc1ccccc1CC(=O)N(CCN(C)C)CC1CCCN(Cc2ccccc2F)C1` (stereo not drawn), the outcome was “inactive”. In the case of `CC1(C)CSC(=NCc2ccccc2)N1`, the potentiation was 23% (active). For `COc1ccc(C2NCc3ccc4c(c3-n3cccc32)OCO4)cc1O` (stereo not drawn), the outcome was “inactive”. For `COc1cccc(CC(=O)N2CCN(Cc3cccc(Cl)c3)CC2)c1`, the outcome was “inactive”. `COc1ccc(C(=O)OC2CC[C@@]3(C)C4CCC5[C@]6(O)CC(O)[C@@]7(O)C(CN8CC(C)CCC8[C@@]7(C)O)[C@]6(O)C[C@@]53O[C@]24O)cc1OC` (stereo partly drawn) was tested, and the potentiation was 25.5% (active). With `CC/C(=C\C=C\[C@@H]1C=C[C@@H]2CCC[C@H]2[C@@H]1C(=O)c1ccc[nH]1)[C@@H]1O[C@@H]([C@@H](C)C(=O)O)CC[C@@H]1C` the potentiation was 166% (active). For `CC(=NCc1ccc(F)cc1)c1c(O)n(C)c(=O)n(C)c1=O`, the potentiation was 91.5% (active). For `O=C1NC(=O)N(Cc2ccc(F)cc2)C(=O)/C1=C/c1cccs1`, the outcome was “inactive”. In the case of `Cn1cccc1/C=C1/C(=O)NC(=S)N(Cc2ccc(F)cc2)C1=O`, the outcome was “inactive”. For `c1ccc2c(c1)Sc1ccccc1N2CC1CN2CCC1CC2` (stereo not drawn), the outcome was “inactive”. For `C/C1=C\[C@@H](C)C/C=C/[C@H]2[C@@H]3O[C@]3(C)[C@@H](C)[C@H]3[C@H](Cc4c[nH]c5ccccc45)NC(=O)[C@]32C(=O)/C=C/C(=O)[C@@H]1O`, the potentiation was 20.5% (active). With `O=C(c1ccc(-c2ccccc2)cc1)C1CCCN(Cc2ccn[nH]2)C1` (stereo not drawn) the outcome was “inactive”. For `CCOC(=O)C1C(=O)NC2(C)CC1c1cc(OC)ccc1O2` (stereo not drawn), the outcome was “inactive”. `CN1CC(C(=O)c2ccccc2)C(c2ccccc2)C1` (stereo not drawn) was tested, and the outcome was “inactive”. `O=c1c(C=NCCN2CCNCC2)c(O)n(C2CCCCC2)c(=O)n1C1CCCCC1` was tested, and the outcome was “inactive”. `CNc1ccc2oc(C[C@H]3O[C@@]4(CC[C@H]3C)O[C@H]([C@H](C)C(=O)c3ccc[nH]3)[C@H](C)C[C@H]4C)nc2c1C(=O)O` was tested, and the potentiation was 89% (active). With `CCOP1(=S)Oc2cc3c(cc2C(C(=O)OC)(C(F)(F)F)O1)OCO3` (stereo not drawn) the outcome was “inactive”. For `COc1ccccc1N(CC(=O)NC1CCCC1)C(=O)c1cnn(C(C)C)c1`, the outcome was “inactive”. With `CC1(C)C[C@H]2C=C(C=O)[C@]3(C=O)C[C@]3(C)[C@H]2C1` the potentiation was 24% (active). With `COc1ccc2c(c1)/C(=C/c1cnc[nH]1)C(=O)N2` the outcome was “inactive”. `O=[N+]([O-])c1ccc(N2CCOCC2)c2ccncc12` was tested, and the outcome was “inactive”. In the case of `CCOP(=S)(OCC)c1ccc(N(C)C)cc1`, the outcome was “inactive”. With `N#CCCn1cc(C(=O)Nc2ccccc2Cl)c(-c2ccc(F)cc2)n1` the outcome was “inactive”. `C=C(C)[C@@]12OC3(c4ccccc4)O[C@@H]1C1[C@@H]4O[C@]4(CO)[C@@H](O)[C@]4(O)C(=O)C(C)=C[C@H]4[C@@]1(O3)[C@H](C)[C@H]2OC(=O)/C=C/C=C/c1ccccc1` (stereo partly drawn) was tested, and the outcome was “inactive”. `N#Cc1c(N2CCNCC2)nc(-c2ccco2)c2c1CCCC2` was tested, and the outcome was “inactive”. For `Cc1c(Cl)cccc1NC(=S)N1CC2CC(C1)c1cccc(=O)n1C2` (stereo not drawn), the outcome was “inactive”. `CCN(CC)C(=O)c1ccc(NC(=O)CSc2nnnn2-c2cc(OC)ccc2OC)cc1` was tested, and the outcome was “inactive”. With `O=C(O)c1cccc2c1NC(c1cccc([N+](=O)[O-])c1)C1CC(Sc3ccccc3[N+](=O)[O-])C(Cl)C21` (stereo not drawn) the outcome was “inactive”. `Cc1nc2ccccc2c(=O)n1/N=C/c1cc(Br)cc(Br)c1O` was tested, and the outcome was “inactive”. For `C/C=C(\C)C(=O)N[C@@H](c1ccccc1)[C@@H](O)C(=O)O[C@H]1C[C@@]2(O)[C@@H](OC(=O)c3ccccc3)C3[C@](C)(C(=O)[C@H](OC(C)=O)C(=C1C)C2(C)C)[C@@H](O)C[C@H]1OC[C@@]31OC(C)=O` (stereo partly drawn), the outcome was “inactive”. For `CN1CCC(c2c[nH]c3ccccc23)C1` (stereo not drawn), the outcome was “inactive”. `O=[N+]([O-])c1cccc(C2N3CCCN23)c1` (stereo not drawn) was tested, and the outcome was “inactive”. `CC1=CC2/C=C(\C)CCC(O)C(O)/C=C/C(=O)C23C(=O)NC(CC(C)C)C3C1C` (stereo not drawn) was tested, and the potentiation was 23% (active). `CNC(=O)NC(O)C(Cl)(Cl)Cl` (stereo not drawn) was tested, and the outcome was “inactive”. In the case of `CCOc1cc(CNCCc2c[nH]c3ccccc23)cc(Cl)c1OCC`, the potentiation was 19% (active).

These compounds were tested against Potassium voltage-gated channel subfamily KQT member 2 (Rattus norvegicus) (UniProt O88943) (assay: rat KCNQ2 channel potentiation, selectivity assay for KCNQ1 potentiator project, KCNQ2-CHO-K1 cells (AID 493009;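 active means mean duplicate potentiation above the buffer control mean plus 5 SD of buffer wells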;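 further: assay conditions were tuned for KCNQ1 rather than KCNQ2 modulators; signal is max minus min fluorescence divided by baseline after thallium stimulus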)). Conditions: FluxOR thallium flux fluorescence, at 10 µM; stronger effect = higher value, scaled: buffer 0, activator control 100.
Chain of Potassium voltage-gated channel subfamily KQT member 2 (Rattus norvegicus) (O88943 whole entry, looked up): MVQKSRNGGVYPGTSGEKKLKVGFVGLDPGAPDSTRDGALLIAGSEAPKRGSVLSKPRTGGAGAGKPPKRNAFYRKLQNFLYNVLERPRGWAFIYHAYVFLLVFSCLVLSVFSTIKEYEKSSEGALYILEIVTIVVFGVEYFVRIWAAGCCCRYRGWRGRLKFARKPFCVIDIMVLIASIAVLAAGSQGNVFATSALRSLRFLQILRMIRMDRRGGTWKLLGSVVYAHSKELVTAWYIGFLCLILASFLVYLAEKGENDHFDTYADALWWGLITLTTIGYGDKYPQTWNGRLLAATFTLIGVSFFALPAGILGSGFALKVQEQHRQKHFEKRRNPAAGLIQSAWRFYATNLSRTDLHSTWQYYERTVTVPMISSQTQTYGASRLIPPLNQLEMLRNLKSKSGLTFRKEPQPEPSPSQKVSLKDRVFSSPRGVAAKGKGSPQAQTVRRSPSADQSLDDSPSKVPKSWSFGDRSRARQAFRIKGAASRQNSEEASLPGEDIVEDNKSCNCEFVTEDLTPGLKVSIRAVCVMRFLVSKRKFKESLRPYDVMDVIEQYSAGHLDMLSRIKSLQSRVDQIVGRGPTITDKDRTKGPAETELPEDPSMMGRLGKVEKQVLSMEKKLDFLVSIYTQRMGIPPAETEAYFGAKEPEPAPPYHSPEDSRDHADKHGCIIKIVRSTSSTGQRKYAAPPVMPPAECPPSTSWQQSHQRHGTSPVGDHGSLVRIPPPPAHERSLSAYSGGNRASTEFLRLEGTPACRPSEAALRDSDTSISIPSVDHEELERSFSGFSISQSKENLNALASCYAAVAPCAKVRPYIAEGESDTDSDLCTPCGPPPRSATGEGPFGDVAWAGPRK
For `CC(=O)OC(C)(C)/C=C/C(=O)C(C)(O)C1[C@H](O)C[C@@]2(C)C3CC=C4C(CC[C@@H](O)C4(C)C)[C@]3(CO)C(=O)C[C@]12C` (stereo partly drawn), the outcome was “inactive”. For `Cc1ccccc1-n1c(O)c(/C=N/N2CCOCC2)c(=O)[nH]c1=S`, the outcome was “inactive”. In the case of `Cc1ccc(/C=C2/C(=O)NC(=O)N(CCc3ccc(F)cc3)C2=O)o1`, the outcome was “inactive”. With `CC1(C)CSC(=NCc2ccccc2)N1` the outcome was “inactive”. `COc1cccc(CC(=O)N2CCN(Cc3cccc(Cl)c3)CC2)c1` was tested, and the outcome was “inactive”. With `COc1ccc(C(=O)OC2CC[C@@]3(C)C4CCC5[C@]6(O)CC(O)[C@@]7(O)C(CN8CC(C)CCC8[C@@]7(C)O)[C@]6(O)C[C@@]53O[C@]24O)cc1OC` (stereo partly drawn) the potentiation was 160% (active). With `CC/C(=C\C=C\[C@@H]1C=C[C@@H]2CCC[C@H]2[C@@H]1C(=O)c1ccc[nH]1)[C@@H]1O[C@@H]([C@@H](C)C(=O)O)CC[C@@H]1C` the potentiation was 442% (active). In the case of `CC(=NCc1ccc(F)cc1)c1c(O)n(C)c(=O)n(C)c1=O`, the outcome was “inactive”. With `O=C1NC(=O)N(Cc2ccc(F)cc2)C(=O)/C1=C/c1cccs1` the outcome was “inactive”. In the case of `Cn1cccc1/C=C1/C(=O)NC(=S)N(Cc2ccc(F)cc2)C1=O`, the outcome was “inactive”. For `c1ccc2c(c1)Sc1ccccc1N2CC1CN2CCC1CC2` (stereo not drawn), the outcome was “inactive”. In the case of `C/C1=C\[C@@H](C)C/C=C/[C@H]2[C@@H]3O[C@]3(C)[C@@H](C)[C@H]3[C@H](Cc4c[nH]c5ccccc45)NC(=O)[C@]32C(=O)/C=C/C(=O)[C@@H]1O`, the outcome was “inactive”. With `O=C(c1ccc(-c2ccccc2)cc1)C1CCCN(Cc2ccn[nH]2)C1` (stereo not drawn) the outcome was “inactive”. For `CCOC(=O)C1C(=O)NC2(C)CC1c1cc(OC)ccc1O2` (stereo not drawn), the outcome was “inactive”. In the case of `CN1CC(C(=O)c2ccccc2)C(c2ccccc2)C1` (stereo not drawn), the outcome was “inactive”. `O=c1c(C=NCCN2CCNCC2)c(O)n(C2CCCCC2)c(=O)n1C1CCCCC1` was tested, and the outcome was “inactive”. In the case of `CNc1ccc2oc(C[C@H]3O[C@@]4(CC[C@H]3C)O[C@H]([C@H](C)C(=O)c3ccc[nH]3)[C@H](C)C[C@H]4C)nc2c1C(=O)O`, the potentiation was 210% (active). With `CCOP1(=S)Oc2cc3c(cc2C(C(=O)OC)(C(F)(F)F)O1)OCO3` (stereo not drawn) the outcome was “inactive”. `COc1ccccc1N(CC(=O)NC1CCCC1)C(=O)c1cnn(C(C)C)c1` was tested, and the outcome was “inactive”. With `CC1(C)C[C@H]2C=C(C=O)[C@]3(C=O)C[C@]3(C)[C@H]2C1` the outcome was “inactive”. In the case of `COc1ccc2c(c1)/C(=C/c1cnc[nH]1)C(=O)N2`, the outcome was “inactive”. `O=[N+]([O-])c1ccc(N2CCOCC2)c2ccncc12` was tested, and the outcome was “inactive”. In the case of `CCOP(=S)(OCC)c1ccc(N(C)C)cc1`, the outcome was “inactive”. `N#CCCn1cc(C(=O)Nc2ccccc2Cl)c(-c2ccc(F)cc2)n1` was tested, and the potentiation was 144% (active). In the case of `C=C(C)[C@@]12OC3(c4ccccc4)O[C@@H]1C1[C@@H]4O[C@]4(CO)[C@@H](O)[C@]4(O)C(=O)C(C)=C[C@H]4[C@@]1(O3)[C@H](C)[C@H]2OC(=O)/C=C/C=C/c1ccccc1` (stereo partly drawn), the outcome was “inactive”. With `N#Cc1c(N2CCNCC2)nc(-c2ccco2)c2c1CCCC2` the outcome was “inactive”. For `CCN(CC)C(=O)c1ccc(NC(=O)CSc2nnnn2-c2cc(OC)ccc2OC)cc1`, the outcome was “inactive”. With `O=C(O)c1cccc2c1NC(c1cccc([N+](=O)[O-])c1)C1CC(Sc3ccccc3[N+](=O)[O-])C(Cl)C21` (stereo not drawn) the outcome was “inactive”. With `Cc1nc2ccccc2c(=O)n1/N=C/c1cc(Br)cc(Br)c1O` the outcome was “inactive”. `C/C=C(\C)C(=O)N[C@@H](c1ccccc1)[C@@H](O)C(=O)O[C@H]1C[C@@]2(O)[C@@H](OC(=O)c3ccccc3)C3[C@](C)(C(=O)[C@H](OC(C)=O)C(=C1C)C2(C)C)[C@@H](O)C[C@H]1OC[C@@]31OC(C)=O` (stereo partly drawn) was tested, and the outcome was “inactive”. For `CN1CCC(c2c[nH]c3ccccc23)C1` (stereo not drawn), the outcome was “inactive”. In the case of `O=[N+]([O-])c1cccc(C2N3CCCN23)c1` (stereo not drawn), the outcome was “inactive”. In the case of `CC1=CC2/C=C(\C)CCC(O)C(O)/C=C/C(=O)C23C(=O)NC(CC(C)C)C3C1C` (stereo not drawn), the outcome was “inactive”. For `CNC(=O)NC(O)C(Cl)(Cl)Cl` (stereo not drawn), the outcome was “inactive”. `CCOc1cc(CNCCc2c[nH]c3ccccc23)cc(Cl)c1OCC` was tested, and the outcome was “inactive”.
